This is an account of results in ChEMBL document CHEMBL4316629, “Discovery of 1,3-diphenyl-1H-pyrazole derivatives containing rhodanine-3-alkanoic acid groups as potential PTP1B inhibitors” (Bioorg Med Chem Lett, 2019).

Calls of active or inactive are those of the source. The calls are words filed in the database; no cut-off is given here.

For experiment [1], the target named is T1, Tyrosine-protein phosphatase non-receptor type 1 (Homo sapiens, UniProt P18031).
T1 sequence (P18031 whole entry): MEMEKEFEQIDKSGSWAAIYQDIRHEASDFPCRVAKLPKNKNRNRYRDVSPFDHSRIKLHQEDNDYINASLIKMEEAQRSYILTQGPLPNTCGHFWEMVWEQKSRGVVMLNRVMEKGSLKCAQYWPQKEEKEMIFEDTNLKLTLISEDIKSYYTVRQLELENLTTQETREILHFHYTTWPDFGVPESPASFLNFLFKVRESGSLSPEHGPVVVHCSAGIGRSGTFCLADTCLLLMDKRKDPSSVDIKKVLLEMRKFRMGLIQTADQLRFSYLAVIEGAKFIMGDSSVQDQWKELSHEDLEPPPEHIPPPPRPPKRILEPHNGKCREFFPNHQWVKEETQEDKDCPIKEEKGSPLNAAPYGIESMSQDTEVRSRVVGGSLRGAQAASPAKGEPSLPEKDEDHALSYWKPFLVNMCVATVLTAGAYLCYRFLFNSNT
Description: Inhibition of PTP1B (unknown origin) using pNPP as substrate.

Experiment [2] deals with Receptor-type tyrosine-protein phosphatase F (Homo sapiens) (UniProt P10586). Nature of the experiment: Inhibition of LAR (unknown origin) at 20 ug/ml using pNPP as substrate. Summed up: (§1)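 Single-point screen at 20 µg/mL of compound against each phosphatase (LAR, SHP-1, SHP-2), with pNPP hydrolysis as the read-out.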
Chain of Receptor-type tyrosine-protein phosphatase F (Homo sapiens) (P10586 whole entry): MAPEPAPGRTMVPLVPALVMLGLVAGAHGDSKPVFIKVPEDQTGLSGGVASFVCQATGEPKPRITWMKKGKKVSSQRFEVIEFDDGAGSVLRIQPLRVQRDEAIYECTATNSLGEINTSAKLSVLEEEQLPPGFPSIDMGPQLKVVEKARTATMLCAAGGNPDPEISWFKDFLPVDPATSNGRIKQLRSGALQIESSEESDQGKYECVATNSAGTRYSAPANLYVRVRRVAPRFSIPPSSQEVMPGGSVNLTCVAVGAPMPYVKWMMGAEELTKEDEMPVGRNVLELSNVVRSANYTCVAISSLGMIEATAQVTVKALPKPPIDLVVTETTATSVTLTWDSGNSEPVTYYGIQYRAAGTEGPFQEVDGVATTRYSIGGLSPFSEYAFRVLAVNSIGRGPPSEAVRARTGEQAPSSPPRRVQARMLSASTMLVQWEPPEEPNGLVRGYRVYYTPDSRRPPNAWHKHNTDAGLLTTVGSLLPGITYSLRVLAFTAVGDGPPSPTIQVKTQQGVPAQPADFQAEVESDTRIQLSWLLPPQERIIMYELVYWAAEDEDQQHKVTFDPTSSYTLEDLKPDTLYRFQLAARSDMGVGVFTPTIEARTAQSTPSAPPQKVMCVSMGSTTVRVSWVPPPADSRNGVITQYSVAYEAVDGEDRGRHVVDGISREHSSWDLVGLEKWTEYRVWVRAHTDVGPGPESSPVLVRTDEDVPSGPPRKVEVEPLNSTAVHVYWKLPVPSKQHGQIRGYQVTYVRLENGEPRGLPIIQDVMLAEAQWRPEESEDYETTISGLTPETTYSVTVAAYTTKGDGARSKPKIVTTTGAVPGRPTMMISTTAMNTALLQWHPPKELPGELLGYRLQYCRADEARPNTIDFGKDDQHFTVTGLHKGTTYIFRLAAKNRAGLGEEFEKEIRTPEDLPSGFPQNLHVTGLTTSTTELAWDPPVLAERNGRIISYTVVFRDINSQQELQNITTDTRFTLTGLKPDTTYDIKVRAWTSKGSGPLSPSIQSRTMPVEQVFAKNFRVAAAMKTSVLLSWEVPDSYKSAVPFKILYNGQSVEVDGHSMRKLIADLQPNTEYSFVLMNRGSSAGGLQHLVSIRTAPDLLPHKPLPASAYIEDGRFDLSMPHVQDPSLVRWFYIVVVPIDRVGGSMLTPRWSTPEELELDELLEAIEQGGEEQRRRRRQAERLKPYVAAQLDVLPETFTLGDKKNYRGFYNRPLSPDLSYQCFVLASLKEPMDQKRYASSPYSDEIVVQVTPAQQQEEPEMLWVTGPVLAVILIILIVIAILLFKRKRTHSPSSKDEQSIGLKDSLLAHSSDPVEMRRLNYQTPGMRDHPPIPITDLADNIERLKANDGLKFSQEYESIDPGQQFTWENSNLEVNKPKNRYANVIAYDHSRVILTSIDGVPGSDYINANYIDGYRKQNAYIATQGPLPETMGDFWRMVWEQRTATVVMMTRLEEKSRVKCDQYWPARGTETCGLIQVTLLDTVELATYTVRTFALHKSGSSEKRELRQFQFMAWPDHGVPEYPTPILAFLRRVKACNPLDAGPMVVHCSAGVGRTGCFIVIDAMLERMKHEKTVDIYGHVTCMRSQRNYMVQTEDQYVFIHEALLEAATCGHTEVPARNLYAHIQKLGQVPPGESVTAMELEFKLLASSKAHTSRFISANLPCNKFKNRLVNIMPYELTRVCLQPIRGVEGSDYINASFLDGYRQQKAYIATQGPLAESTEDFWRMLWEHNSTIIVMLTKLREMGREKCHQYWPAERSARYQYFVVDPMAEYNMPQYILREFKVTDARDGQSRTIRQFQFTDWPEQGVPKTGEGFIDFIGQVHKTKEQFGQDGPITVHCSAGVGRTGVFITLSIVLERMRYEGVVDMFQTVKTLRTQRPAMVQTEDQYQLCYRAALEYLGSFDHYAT
Experiment [3] addresses T2, Tyrosine-protein phosphatase non-receptor type 2 (Homo sapiens, UniProt P17706).
T2 sequence (P17706 whole entry): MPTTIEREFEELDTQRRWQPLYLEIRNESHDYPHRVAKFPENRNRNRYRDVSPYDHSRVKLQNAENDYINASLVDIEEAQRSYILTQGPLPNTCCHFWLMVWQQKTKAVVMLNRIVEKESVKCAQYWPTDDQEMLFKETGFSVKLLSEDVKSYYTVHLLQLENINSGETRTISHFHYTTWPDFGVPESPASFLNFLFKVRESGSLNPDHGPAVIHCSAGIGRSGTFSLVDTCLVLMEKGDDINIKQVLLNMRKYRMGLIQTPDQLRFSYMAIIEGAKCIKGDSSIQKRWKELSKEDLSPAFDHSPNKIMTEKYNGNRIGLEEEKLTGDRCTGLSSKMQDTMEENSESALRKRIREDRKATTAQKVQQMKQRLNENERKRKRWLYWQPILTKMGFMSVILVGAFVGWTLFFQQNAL
Description: Inhibition of TCPTP (unknown origin) using pNPP as substrate.

In experiment [4] the target is T3, Tyrosine-protein phosphatase non-receptor type 6 (Homo sapiens, UniProt P29350). Description: Inhibition of SHP1 (unknown origin) at 20 ug/ml using pNPP as substrate. Summed up:
as §1

The species entered for experiment [5] is Homo sapiens. Nature of the experiment: Selectivity index, ratio of IC50 for inhibition of TCPTP (unknown origin) using pNPP as substrate to IC50 for inhibition of PTP1B (unknown origin) using pNPP as substrate. Summed up:
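Both TCPTP and PTP1B IC50 values were measured by the same pNPP hydrolysis assay, derived by regression from triplicate dose-response data. The index is the TCPTP IC50 divided by the PTP1B IC50.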

Experiment [6] addresses T4, Tyrosine-protein phosphatase non-receptor type 11 (Homo sapiens) (UniProt Q06124).
T4 sequence (whole entry): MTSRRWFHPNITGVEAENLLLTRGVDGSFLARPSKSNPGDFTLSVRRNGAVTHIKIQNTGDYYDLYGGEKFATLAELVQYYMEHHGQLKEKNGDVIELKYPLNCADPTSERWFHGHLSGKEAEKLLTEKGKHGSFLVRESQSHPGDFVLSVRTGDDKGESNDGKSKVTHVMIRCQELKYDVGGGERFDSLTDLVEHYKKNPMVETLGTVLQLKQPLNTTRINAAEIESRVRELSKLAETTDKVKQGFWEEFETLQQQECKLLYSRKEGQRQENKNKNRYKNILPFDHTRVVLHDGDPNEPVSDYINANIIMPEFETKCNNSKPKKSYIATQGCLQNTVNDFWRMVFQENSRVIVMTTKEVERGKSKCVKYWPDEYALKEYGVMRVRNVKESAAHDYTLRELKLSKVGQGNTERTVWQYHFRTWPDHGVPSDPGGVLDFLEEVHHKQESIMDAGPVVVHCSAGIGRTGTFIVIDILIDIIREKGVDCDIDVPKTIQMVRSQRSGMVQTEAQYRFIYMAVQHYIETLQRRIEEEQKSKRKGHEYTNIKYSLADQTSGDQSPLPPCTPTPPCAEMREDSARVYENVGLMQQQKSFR
Nature of the experiment: Inhibition of SHP2 (unknown origin) at 20 ug/ml using pNPP as substrate. Summed up: as §1

Experiment [7] deals with T5, M-phase inducer phosphatase 2 (Homo sapiens, UniProt P30305).
T5 sequence (P30305 whole entry): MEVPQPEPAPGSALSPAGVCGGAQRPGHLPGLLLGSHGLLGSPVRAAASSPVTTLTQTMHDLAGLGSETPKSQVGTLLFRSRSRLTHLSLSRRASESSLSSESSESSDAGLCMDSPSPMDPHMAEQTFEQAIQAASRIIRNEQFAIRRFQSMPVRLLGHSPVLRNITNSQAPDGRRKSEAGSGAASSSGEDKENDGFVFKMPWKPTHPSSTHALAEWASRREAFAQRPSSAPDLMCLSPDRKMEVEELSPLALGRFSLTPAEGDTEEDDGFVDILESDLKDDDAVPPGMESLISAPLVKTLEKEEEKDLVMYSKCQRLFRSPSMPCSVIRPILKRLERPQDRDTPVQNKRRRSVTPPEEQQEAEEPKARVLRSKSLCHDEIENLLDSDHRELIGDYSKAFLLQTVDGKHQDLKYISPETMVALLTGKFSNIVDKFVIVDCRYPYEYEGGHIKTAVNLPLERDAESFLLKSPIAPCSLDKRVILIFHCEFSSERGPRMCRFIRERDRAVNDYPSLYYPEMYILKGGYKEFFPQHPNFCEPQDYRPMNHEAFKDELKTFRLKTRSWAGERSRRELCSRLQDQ
Nature of the experiment: Inhibition of CDC25B (unknown origin) using pNPP as substrate. In outline:
(§2)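 Same pNPP-substrate phosphatase assay as for PTP1B, applied for selectivity. Compounds were first screened at 20 μg/mL, then tested over a dose range. IC50 was obtained by regression analysis and reported as mean ± SD of three replications. Oleanolic acid served as the positive control.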

The target of experiment [8] is T1, Tyrosine-protein phosphatase non-receptor type 1. Description: Competitive type inhibition of PTP1B (unknown origin) using pNPP as substrate by Lineweaver-Burk plot analysis.
In experiment [9] the target is T6, Tyrosine-protein phosphatase non-receptor type 1 (Homo sapiens) (UniProt P18031).
T6 sequence (whole entry): T1 sequence (P18031 whole entry)
Nature of the experiment: Time dependent inhibition of PTP1B (unknown origin) using pNPP as substrate.

Experiment [10] has as its target T3, Tyrosine-protein phosphatase non-receptor type 6. Description: Inhibition of SHP1 (unknown origin) using pNPP as substrate. In outline:
as §2

The target in experiment [11] is T7, Tyrosine-protein phosphatase non-receptor type 11 (Homo sapiens, UniProt Q06124).
T7 sequence (Q06124 whole entry): T4 sequence (whole entry)
Nature of the experiment: Inhibition of SHP2 (unknown origin) using pNPP as substrate. In outline:
as §2

T3 sequence (P29350 whole entry): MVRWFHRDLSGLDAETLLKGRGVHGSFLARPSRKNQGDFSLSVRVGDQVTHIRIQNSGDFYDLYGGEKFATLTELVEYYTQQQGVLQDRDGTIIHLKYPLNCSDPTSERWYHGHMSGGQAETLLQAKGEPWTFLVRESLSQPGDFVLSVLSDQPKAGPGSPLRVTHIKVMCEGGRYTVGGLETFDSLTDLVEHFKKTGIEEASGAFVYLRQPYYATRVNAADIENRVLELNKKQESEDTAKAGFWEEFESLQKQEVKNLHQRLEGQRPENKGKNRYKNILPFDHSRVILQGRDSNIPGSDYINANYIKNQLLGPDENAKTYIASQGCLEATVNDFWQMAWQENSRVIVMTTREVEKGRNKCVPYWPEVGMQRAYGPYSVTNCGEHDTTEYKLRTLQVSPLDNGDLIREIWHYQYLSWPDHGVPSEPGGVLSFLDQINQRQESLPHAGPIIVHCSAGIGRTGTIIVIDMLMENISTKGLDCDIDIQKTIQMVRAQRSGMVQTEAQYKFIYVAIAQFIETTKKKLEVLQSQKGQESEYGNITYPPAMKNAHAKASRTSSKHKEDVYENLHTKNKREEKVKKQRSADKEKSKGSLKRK

By IC50 is commonly meant the concentration that inhibits the measured activity by half. The low end stands for greater potency in that assay, the high end for weaker potency in that assay. For the molecule `O=C(O)[C@@H](Cc1ccccc1)N1C(=O)/C(=C/c2cn(-c3ccccc3)nc2-c2ccccc2Cl)SC1=S`, the IC50 in experiment [1] was 4.89 µM. This lies in the single-digit micromolar range.

`COc1ccccc1-c1nn(-c2ccccc2)cc1/C=C1\SC(=S)N(CC(=O)O)C1=O` came in with an IC50 in experiment [1] of 24.6 µM. Against the preceding molecule, the IC50 is about 5-fold higher.

Consider `O=C(O)CCCN1C(=O)/C(=C/c2cn(-c3ccccc3)nc2-c2ccc(Cl)cc2Cl)SC1=S`, for which the inhibition result in [2], in [4] and in experiment [6] was “inactive” throughout. The IC50 is 9.18 µM in experiment [3], 3.66 µM in experiment [1] and 13.8 µM in experiment [7]. Further, the Ratio IC50 in [5] is 2 to 9.

As for `O=C(O)[C@@H](Cc1ccccc1)N1C(=O)/C(=C/c2cn(-c3ccccc3)nc2-c2ccc(Cl)cc2)SC1=S`, in experiment [1], half-maximal inhibition (IC50) required 2.1 µM.

As to `O=C(O)CCN1C(=O)/C(=C/c2cn(-c3ccccc3)nc2-c2ccc(Cl)cc2Cl)SC1=S`, the inhibition entry in [2], in experiment [4] and in [6] was “inactive” in each case. Also, the IC50 in [3] came out at 14 µM; in [1], 7.93 µM; in experiment [7] it was 17.1 µM. The Ratio IC50 in [5] fell in the range of 2 to 9.

In experiment [1], `O=C(O)CN1C(=O)/C(=C/c2cn(-c3ccccc3)nc2-c2ccc(Br)cc2)SC1=S` registered an IC50 of 14.2 µM.

In the case of `O=C(O)CN1C(=O)/C(=C/c2cn(-c3ccccc3)nc2-c2ccc([N+](=O)[O-])cc2)SC1=S`, the IC50 in [1] is 9.24 µM.

`O=C(O)CN1C(=O)/C(=C/c2cn(-c3ccccc3)nc2-c2cccc(Cl)c2)SC1=S` displayed a half-maximal inhibitory concentration (IC50) in experiment [1] of 13.2 µM.

For the molecule `O=C(O)CCCN1C(=O)/C(=C/c2cn(-c3ccccc3)nc2-c2ccc(Cl)cc2)SC1=S`, the IC50 in experiment [1] is 2.27 µM.

As a reminder, the Ki is the dissociation constant of the complex between target and ligand, obtained from inhibition or displacement. Regarding `O=C(O)[C@@H](Cc1ccccc1)N1C(=O)/C(=C/c2cn(-c3ccccc3)nc2-c2ccc3ccccc3c2)SC1=S`, the inhibition result in experiment [2], in [4] and in experiment [6] was “inactive” each time. Besides, the half-maximal inhibitory concentration (IC50) came out at 4.61 µM in experiment [3], 1.81 µM in experiment [1] and 6.12 µM in experiment [7]. In addition, in experiment [8], the affinity corresponds to a Ki of 0.7 µM. Further, the Ratio IC50 in experiment [5] fell in the range of 2 to 9. The TDI result in [9] is “inactive”.

Take `O=C(O)[C@@H](Cc1ccccc1)N1C(=O)/C(=C/c2cn(-c3ccccc3)nc2-c2ccc(Cl)cc2Cl)SC1=S`: in [2], the inhibition entry is “inactive”. Moreover, the IC50 in experiment [3] amounted to 12.7 µM; in experiment [10], 16.8 µM; in experiment [11], 16.7 µM; in experiment [1], 3.56 µM; in experiment [7] it was 13.7 µM. For the same molecule, in experiment [5], the Ratio IC50 was 2 to 9.

As to `O=C(O)CN1C(=O)/C(=C/c2cn(-c3ccccc3)nc2-c2ccc3ccccc3c2)SC1=S`, the inhibition entry in [2] was “inactive”. For the same molecule, the half-inhibitory concentration (IC50) amounted to 7.91 µM in [3]; 24.5 µM in experiment [10]; 20.9 µM in experiment [11]; 4.78 µM in [1]; 11.3 µM in experiment [7]. In experiment [5], the Ratio IC50 was in the range of 2 to 9.

`O=C(O)CCCCN1C(=O)/C(=C/c2cn(-c3ccccc3)nc2-c2ccc(Cl)cc2)SC1=S` gave a 50% inhibitory concentration (IC50) in experiment [1] of 2.2 µM.

In experiment [1], `COc1ccccc1-c1nn(-c2ccccc2)cc1/C=C1\SC(=S)N([C@H](Cc2ccccc2)C(=O)O)C1=O` yielded an IC50 of 6.3 µM.

Consider `O=C(O)CCCCCN1C(=O)/C(=C/c2cn(-c3ccccc3)nc2-c2ccc(Cl)cc2)SC1=S`, for which, in [1], inhibition was half-maximal at 1.85 µM (IC50).

In [1], `Cc1ccc(-c2nn(-c3ccccc3)cc2/C=C2\SC(=S)N(CC(=O)O)C2=O)cc1` showed a half-inhibitory concentration (IC50) of 14.7 µM. This IC50 is about 7.9-fold higher than that of the molecule before.

Molecule `O=C(O)CN1C(=O)/C(=C/c2cn(-c3ccccc3)nc2-c2cccc(Br)c2)SC1=S` returned an IC50 in experiment [1] of 12.1 µM.

`O=C(O)[C@@H](Cc1ccccc1)N1C(=O)/C(=C/c2cn(-c3ccccc3)nc2-c2ccc([N+](=O)[O-])cc2)SC1=S`: half-maximal inhibition in experiment [1] (IC50) required 3.57 µM.

`COc1ccc(-c2nn(-c3ccccc3)cc2/C=C2\SC(=S)N([C@H](Cc3ccccc3)C(=O)O)C2=O)cc1` returned a half-maximal inhibitory concentration (IC50) in experiment [1] of 7.09 µM.

For the molecule `O=C(O)[C@@H](Cc1ccccc1)N1C(=O)/C(=C/c2cn(-c3ccccc3)nc2-c2ccc(Br)cc2)SC1=S`, the IC50 in [1] came out at 4.42 µM.

Regarding `O=C(O)CCN1C(=O)/C(=C/c2cn(-c3ccccc3)nc2-c2ccc(Cl)cc2)SC1=S`, the 50% inhibitory concentration (IC50) in experiment [1] was 6.58 µM. This IC50 and that of the molecule before are within 1.5-fold of each other.

`COc1cccc(-c2nn(-c3ccccc3)cc2/C=C2\SC(=S)N([C@H](Cc3ccccc3)C(=O)O)C2=O)c1` displayed an IC50 in experiment [1] of 4.95 µM.

`O=C(O)[C@@H](Cc1ccccc1)N1C(=O)/C(=C/c2cn(-c3ccccc3)nc2-c2ccccc2)SC1=S` yielded an IC50 in [1] of 6.37 µM.

For the molecule `Cc1ccc(-c2nn(-c3ccccc3)cc2/C=C2\SC(=S)N([C@H](Cc3ccccc3)C(=O)O)C2=O)cc1`, in [1], the 50% inhibitory concentration (IC50) was determined as 2.05 µM.

Turning to `O=C(O)CCCCCN1C(=O)/C(=C/c2cn(-c3ccccc3)nc2-c2ccc(Cl)cc2Cl)SC1=S`, the inhibition entry in [2], in [4] and in experiment [6] was “inactive” each time. Further, the IC50 stood at 5.63 µM in experiment [3], 1.35 µM in experiment [1] and 10.9 µM in experiment [7]. The Ratio IC50 in experiment [5] was 2 to 9.

In the case of `O=C(O)[C@@H](Cc1ccccc1)N1C(=O)/C(=C/c2cn(-c3ccccc3)nc2-c2cccc(Br)c2)SC1=S`, it took 2.76 µM to reach half-maximal inhibition in experiment [1] (IC50).
